Laboratory results taken from ChEMBL document CHEMBL5724801, “EUbOPEN Chemogenomics Library - Multiplex” (2024).
Values joined by “and” are separate entries in the source; they are usually repeats but may differ in a detail not shown here. Identical values can stand only once.

System: HEK-293T
Experiment: Multiplex assay against HEK293T
Type: toxicity, cell-based
Conditions: human
Procedure, shortened: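 Tubulin, mitochondrial-mass and membrane-permeability phenotypes are per cents of healthy-nucleus cells. Cells were gated by CellPathfinder machine learning into Hoechst high-intensity objects or normal cells, normal cells into healthy, pyknosed or fragmented nuclei, and pyknosed cells into mitotic or apoptotic. Before that, live cells stained at seeding with Hoechst33342, BioTracker Green Microtubule Cytoskeleton Dye, MitoTracker Red and Annexin V Alexa Fluor 680 were imaged on a CQ1 microscope at 37°C and 5% CO2 after compound addition.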

[1] = 12 h, 1 µM, compound concentration 1 uM
[2] = 12 h, 10 µM, compound concentration 10 uM
[3] = 24 h, 1 µM, compound concentration 1 uM
[4] = 24 h, 10 µM, compound concentration 10 uM
[5] = 48 h, 1 µM, compound concentration 1 uM
[6] = 48 h, 10 µM, compound concentration 10 uM

SMILES: CN1CC[C@@]23CCCC[C@@H]2[C@@H]1Cc1ccc(O)cc13.O=C(O)C(O)C(O)C(=O)O
- Population Apoptotic (%) [1]: 5.07% and 6.25%
- Population Fragmented Nuclei (%) [1]: 0% and 2.38%
- Population Healthy Nuclei (%) [1]: 61.34% and 21.43%
- Population Hoechst High Intensity Objects (%) [1]: 0.28% and 0.59%
- Population Membrane Permeable-Phenotype (%) [1]: 0%
- Population Mitochondria Different-Phenotype (%) [1]: 31.51% and 13.89%
- Population Mitotic Cells (%) [1]: 94.93% and 93.75%
- Population Normal (%) [1]: 99.72% and 99.41%
- Population Pyknosed Nuclei (%) [1]: 38.66% and 76.19%
- Total Cell Count [1]: 358 and 169
- Population Apoptotic (%) [2]: 7.34% and 9.57%
- Population Fragmented Nuclei (%) [2]: 0.33% and 1.28%
- Population Healthy Nuclei (%) [2]: 63.93% and 25%
- Population Hoechst High Intensity Objects (%) [2]: 0%
- Population Membrane Permeable-Phenotype (%) [2]: 0% and 2.56%
- Population Mitochondria Different-Phenotype (%) [2]: 30.77%
- Population Mitotic Cells (%) [2]: 92.66% and 90.43%
- Population Normal (%) [2]: 100%
- Population Pyknosed Nuclei (%) [2]: 35.74% and 73.72%
- Total Cell Count [2]: 305 and 156
- Population Apoptotic (%) [3]: 13.27% and 11.22%
- Population Fragmented Nuclei (%) [3]: 1.37% and 2.04%
- Population Healthy Nuclei (%) [3]: 83.74% and 47.96%
- Population Hoechst High Intensity Objects (%) [3]: 0.15% and 0.51%
- Population Membrane Permeable-Phenotype (%) [3]: 1.27% and 3.19%
- Population Mitochondria Different-Phenotype (%) [3]: 9.98% and 11.7%
- Population Mitotic Cells (%) [3]: 86.73% and 88.78%
- Population Normal (%) [3]: 99.85% and 99.49%
- Population Tubulin-Different-Phenotype (%) [3]: 6.17% and 3.19%
- Population Apoptotic (%) [4]: 10.81% and 11.46%
- Population Fragmented Nuclei (%) [4]: 0.62% and 0.67%
- Population Healthy Nuclei (%) [4]: 76.45% and 35.33%
- Population Hoechst High Intensity Objects (%) [4]: 0%
- Population Membrane Permeable-Phenotype (%) [4]: 0.54% and 0%
- Population Mitochondria Different-Phenotype (%) [4]: 20.54% and 11.32%
- Population Mitotic Cells (%) [4]: 89.19% and 88.54%
- Population Normal (%) [4]: 100%
- Population Pyknosed Nuclei (%) [4]: 22.93% and 64%
- Population Tubulin-Different-Phenotype (%) [4]: 12.16% and 9.43%
- Population Fragmented Nuclei (%) [5]: 4.07% and 2.37%
- Population Healthy Nuclei (%) [5]: 87.05% and 78.04%
- Population Hoechst High Intensity Objects (%) [5]: 0%
- Population Membrane Permeable-Phenotype (%) [5]: 3.59% and 4.18%
- Population Mitochondria Different-Phenotype (%) [5]: 11.36% and 7.6%
- Population Mitotic Cells (%) [5]: 97.89% and 83.33%
- Population Normal (%) [5]: 100%
- Population Pyknosed Nuclei (%) [5]: 8.89% and 19.58%
- Population Fragmented Nuclei (%) [6]: 2.47% and 1.7%
- Population Healthy Nuclei (%) [6]: 87.64% and 68.94%
- Population Hoechst High Intensity Objects (%) [6]: 0%
- Population Membrane Permeable-Phenotype (%) [6]: 5.64% and 3.09%
- Population Mitochondria Different-Phenotype (%) [6]: 15.29% and 22.84%
- Population Mitotic Cells (%) [6]: 95.19% and 81.16%
- Population Normal (%) [6]: 100%
- Population Pyknosed Nuclei (%) [6]: 9.89% and 29.36%
